In the library only some 5.9% were active in any assay of this set; here they are far more common.
GASC1 inh: KDM4C (human) demethylase inhibition | AID 720574 | 0.15% of 96,000 active | GST-KDM4C 2-372, H3K9me3 peptide, LANCE TR-FRET | inhibition, % at 12.5 µM;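 active = mean replicate inhibition above about 25%, with at least 55% of replicates also reaching it, limit read from the data, passing the limit was not always enough; inconclusive = only one of those two conditions met; inactive = neither condition met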
Target sequence (Q9H3R0 2-372 limits assumed): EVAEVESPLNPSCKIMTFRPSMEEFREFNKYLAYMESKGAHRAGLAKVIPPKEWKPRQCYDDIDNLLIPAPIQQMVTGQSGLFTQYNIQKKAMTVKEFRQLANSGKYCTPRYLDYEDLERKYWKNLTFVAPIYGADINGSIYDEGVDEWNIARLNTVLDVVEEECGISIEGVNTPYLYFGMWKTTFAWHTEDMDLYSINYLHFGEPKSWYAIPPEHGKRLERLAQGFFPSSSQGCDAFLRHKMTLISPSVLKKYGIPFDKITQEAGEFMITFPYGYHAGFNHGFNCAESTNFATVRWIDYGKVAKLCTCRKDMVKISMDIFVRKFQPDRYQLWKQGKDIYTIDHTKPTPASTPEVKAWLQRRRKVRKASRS
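System – N-terminal GST-fused human GASC-1 (KDM4C) fragment, residues 2-372 · Input – enzyme final amount 10 nM · Technique – LANCE TR-FRET, Eu antibody, ULight-streptavidin, EDTA, ex 340 nm, em 618/671 nm · Medium – HEPES buffer, pH 7.5, plus ascorbate · Incubation – enzyme reaction 30 min, then detection 60 min, both room temperature · Reagent – H3K9me3 peptide with Fe(II)/2OG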
T cruzi growth-1: inhibitors of T. cruzi proliferation. T. cruzi beta-gal in NIH3T3, GalScreen luminescence, 90 h. inhibition, % at 8.34 µM. 5.9% of 77,000 active;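 active = mean inhibition above about 93%, with at least 55% of replicates each passing it, limit read from the data, passing the limit was not always enough; inconclusive = only one of those two conditions holds; inactive = neither condition holds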
IDH1 mut inh: IDH1 R132H (human) inhibition; inhibition, % at 10 µM; IDH1 R132H reductase, diaphorase/resazurin fluorescence, 60 min; O75874; 0.18% of 70,000 active; AID 624101; in the data active = inhibition above about 34%; inconclusive = no clear call, values can overlap the other calls; inactive = below about 11%;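 note: 0% = DMSO and 100% = no enzyme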
Pf Dd2 growth: inhibitors of Plasmodium falciparum Dd2 growth; P. falciparum Dd2 growth, SYBR Green, 72 h; hits give low values; activity change, % at 10 µM; 2.3% of 94,000 active; in the data active = activity change below about -80%; inconclusive = no clear call, values can overlap the other calls
T cruzi growth-2: blocks T. cruzi growth in NIH3T3 host cells | shares compounds with T cruzi growth-1 | T. cruzi beta-gal in NIH3T3, GalScreen luminescence, 90 h | 72% of 5,600 active | inhibition, % at 8.35 µM;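 active = mean replicate inhibition above about 95% and at least 55% of replicates individually reaching it, limit read from the data; inconclusive = only one of the two criteria is met; inactive = neither criterion is met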
T cruzi growth-3: blocks T. cruzi growth in NIH3T3 host cells; inhibition, % at 2.09 µM; 21% of 5,600 active; shares compounds with T cruzi growth-1; AID 651740; T. cruzi beta-gal in NIH3T3, GalScreen luminescence, 90 h;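 active = mean inhibition above about 95%, with at least 55% of replicates also reaching it, limit read from the data; inconclusive = meets just one of the two conditions; inactive = meets neither condition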;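 note: plate controls were neutral control median for no effect and positive control median for full effect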
NIH3T3 tox: NIH/3T3 (mouse) viability loss | 14% of 5,600 active | cytotoxicity (signal decrease), % at 8.35 µM | AID 651742 | NIH/3T3 viability, CellTiter-Glo ATP luminescence, 90 h | shares compounds with T cruzi growth-1;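 active = mean signal decrease across replicates above about 35% based on untreated-well scatter, with enough replicates individually passing, limit read from the data; inconclusive = no rule stated though some were filed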;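 note: 0% = median of neutral control wells and 100% = median of positive control wells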
NIH3T3 tox 2: cytotoxicity in mouse NIH/3T3 fibroblasts | shares compounds with T cruzi growth-1 | NIH/3T3 viability, CellTiter-Glo ATP luminescence, 90 h | inhibition, % at 24.9 µM | AID 651744 | 56% of 5,600 active;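 active = mean loss of cell viability signal at or above a set limit, and enough replicates individually reaching it; inconclusive = meets only the mean limit or only the replicate share; inactive = meets neither condition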;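 note: 0% = median of neutral control wells and 100% = median of positive control wells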
An asterisk follows results filed as active; ? = inconclusive; / = not tested or not shown.

SMILES	GASC1 inh	T cruzi growth-1	IDH1 mut inh	Pf Dd2 growth	T cruzi growth-2	T cruzi growth-3	NIH3T3 tox	NIH3T3 tox 2
CC=Cc1ccc2n(c1=O)C[C@H]1[C@H](CO)[C@@H](C(=O)OC)[C@@H]2N1S(=O)(=O)c1cccc(C)c1 (mixture of isomers)	-3	107*	/	/	102*	3	0	3
COc1ccc(C#Cc2ccc([C@@H]3[C@@H](CO)N4CCCCN(C(=O)Cc5ccncc5)C[C@H]34)cc2)cc1	0	111*	/	-51	107*	81	31	106*
O=C(Cc1ccccn1)N1CCCCN2[C@H](CO)[C@H](c3ccc(-c4ccccc4)cc3)[C@H]2C1	-1	41	/	-13	/	/	/	/
N#Cc1cccc(-c2ccc([C@H]3[C@H](CO)N4CCCCN(C(=O)Cc5ccncc5)C[C@@H]34)cc2)c1	2	118*	/	-70	100*	82	15	52*
COc1cc2c(cc1O)C1Cc3ccc(OC)c(O)c3CN1CC2 (centres undefined)	/	/	0	/	/	/	/	/
O=C(Cc1ccccc1)N1CCCCN2[C@@H](CO)[C@H](c3ccc(C#Cc4ccccc4)cc3)[C@@H]2C1	?	111*	/	-60	108*	105*	43*	103*
CN(C(=O)Cc1ccccc1)C(CN1CCCC1)c1ccccc1 (centres undefined)	/	/	0	/	/	/	/	/
CN(C)CC#Cc1ccc([C@@H]2[C@@H](CO)N3CCCCN(C(=O)Cc4ccccn4)C[C@@H]23)cc1	3	91	/	-4	/	/	/	/
N#Cc1cccc(-c2ccc([C@H]3[C@@H](CO)N4CCCCN(C(=O)Cc5ccncc5)C[C@@H]34)cc2)c1	-2	102*	/	10	78	-15	-17	4
O=C(Cc1cccnc1)N1CCCCN2[C@H](CO)[C@H](c3ccc(/C=C/c4ccccc4)cc3)[C@@H]2C1	0	119*	/	8	114*	102*	?	79*
OC[C@H]1[C@H]2c3ccccc3NC[C@H]2N1Cc1cccnc1	0	61	/	-10	/	/	/	/
N#Cc1cccc(-c2ccc([C@@H]3[C@H]4CN(C(=O)Cc5ccncc5)CCCCN4[C@H]3CO)cc2)c1	-1	108*	/	5	74	3	7	13
COc1ccc(C#Cc2ccc([C@H]3[C@@H](CO)N4CCCCN(C(=O)Cc5ccccc5)C[C@@H]34)cc2)cc1	-2	87	/	-34	/	/	/	/
COc1ccc(C#Cc2ccc([C@@H]3[C@H]4CN(C(=O)Cc5ccccc5)CCCCN4[C@H]3CO)cc2)cc1	-1	99*	/	-46	93	103*	3	105*
O=C(Cc1ccccn1)N1CCCCN2[C@@H](CO)[C@@H](c3ccc(-c4ccccc4)cc3)[C@@H]2C1	1	113*	/	-21	?	68	-9	15
COc1ccc2c(c1OC)C(=O)O[C@@H]2[C@@H]1c2cc3c(cc2CCN1C)OCO3	/	/	2	/	/	/	/	/
N#Cc1cccc(-c2ccc([C@@H]3[C@@H](CO)N4CCCCN(C(=O)Cc5ccncc5)C[C@@H]34)cc2)c1	-1	66	/	10	/	/	/	/
CN(C)CC#Cc1ccc([C@@H]2[C@H](CO)N3CCCCN(C(=O)Cc4ccccn4)C[C@@H]23)cc1	5	114*	/	4	15	24	-1	6
O=C1NC(=O)C(CCc2ccncc2)(CCc2ccncc2)C(=O)N1c1ccccc1F	/	/	6	/	/	/	/	/
O=C(Cc1cccnc1)N1CCCCN2[C@H](CO)[C@H](c3ccc(C#CC4CCCC4)cc3)[C@@H]2C1	0	111*	/	2	89	44	34	78*
C=C1[C@@H](C)[C@H]2[C@H](Cc3ccccc3)NC(=O)[C@]23[C@H](OC(C)=O)C=C[C@](C)(O)C(=O)[C@@H](C)C/C=C/[C@H]3[C@@H]1O	/	/	1	/	/	/	/	/
Cc1ccc2c(c1)-c1cc(C)nn1C(c1cccnc1)N2 (centres undefined)	/	/	-1	/	/	/	/	/
O=C(Cc1cccnc1)N1CCCCN2[C@@H](CO)[C@H](c3ccc(/C=C/c4ccccc4)cc3)[C@@H]2C1	0	105*	/	8	104*	73	?	104*
C=CCN1CCC23c4c5ccc(O)c4OC2C(=O)CCC3(O)C1C5 (centres undefined)	/	/	-3	/	/	/	/	/
CCN1CC2(COC)CCC(O)C34C5CC6C(OC)CC(O)(C5C6O)C(C(OC)C23)C14 (centres undefined)	/	/	0	/	/	/	/	/
SMILES	GASC1 inh	T cruzi growth-1	IDH1 mut inh	Pf Dd2 growth	T cruzi growth-2	T cruzi growth-3	NIH3T3 tox	NIH3T3 tox 2
CN(C)CC#Cc1ccc([C@H]2[C@@H](CO)N3CCCCN(C(=O)Cc4ccccn4)C[C@H]23)cc1	1	61	/	7	/	/	/	/
CN(C)CC#Cc1ccc([C@@H]2[C@@H](CO)N3CCCCN(C(=O)Cc4ccccn4)C[C@H]23)cc1	4	114*	/	-16	48	15	16	1
COc1ccc(C#Cc2ccc([C@@H]3[C@@H](CO)N4CCCCN(C(=O)Cc5ccccc5)C[C@H]34)cc2)cc1	-3	76	/	-32	/	/	/	/
O=C(Cc1ccccc1)N1C[C@@H]2[C@H](c3ccccc31)[C@H](CO)N2Cc1ccccc1	0	97*	/	-16	101*	100*	-13	26
COc1ccc(C#Cc2ccc([C@@H]3[C@H](CO)N4CCCCN(C(=O)Cc5ccccc5)C[C@@H]34)cc2)cc1	-1	112*	/	-77	101*	105*	22	106*
O=C(Cc1cccnc1)N1CCCCN2[C@H](CO)[C@H](c3ccc(C#CC4CC4)cc3)[C@@H]2C1	/	87	/	-17	/	/	/	/
O=C(Cc1cccnc1)N1CCCCN2[C@H](C1)[C@H](c1ccc(/C=C/c3ccccc3)cc1)[C@@H]2CO	-1	94	/	-10	/	/	/	/
O=C(NC(=O)c1ccccc1Cl)Nc1ccc2c(c1)S(=O)(=O)C=C2	/	/	-2	/	/	/	/	/
O=C(Cc1cccnc1)N1CCCCN2[C@H](CO)[C@H](c3ccc(C#CC4CC4)cc3)[C@H]2C1	/	-208	/	-31	/	/	/	/
C/C=C/c1ccc([C@@H]2[C@@H](CO)N3CCCCN(C(=O)Cc4cccnc4)C[C@H]23)cc1	0	52	/	16	/	/	/	/
CC1CCC/C=C/C2CC(O)CC2C(O)/C=C\C(=O)O1 (centres undefined)	/	/	1	/	/	/	/	/
O=C(Cc1ccccn1)N1CCCCN2[C@H](CO)[C@@H](c3ccc(Br)cc3)[C@H]2C1	1	105*	/	19	-3	-14	4	-1
O=C(Cc1cccnc1)N1CCCCN2[C@H](C1)[C@@H](c1ccc(C#CC3CCCC3)cc1)[C@@H]2CO	0	102*	/	-28	107*	32	25	104*

Source: PubChem
